Test results published in ChEMBL document CHEMBL4265873, “Design and discovery of silybin analogues as antiproliferative compounds using a ring disjunctive - Based, natural product lead optimization approach” (Eur J Med Chem, 2017).

Legend:
[1] = system: MCF7; experiment: Cytotoxicity in human MCF7 cells assessed as reduction in cell viability incubated for 68 hrs by MTT assay; assay type: functional, cell-based; conditions: MCF7, 68 h
Procedure, shortened: (§1)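 Cells were trypsinised and seeded at 5x10^3 cells/well. Compound was added at 0, 0.1, 0.3, 1, 3, 10, 30 and 100 µM for 68 h. MTT (4 mg/mL solution) was then added for 4 h, and the formazan was dissolved in DMSO. Absorbance read at 570 nm. IC50 was derived from % survival across the eight concentrations. Mean ± SD of three independent experiments, each in triplicate.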

[2] = system: HEK293; experiment: Cytotoxicity in HEK293 cells assessed as reduction in cell viability incubated for 68 hrs by MTT assay; assay type: cell-based; conditions: Homo sapiens, HEK293, 68 h; procedure, shortened: as §1
[3] = system: MDA-MB-231; experiment: Cytotoxicity in human MDA-MB-231 cells assessed as reduction in cell viability incubated for 68 hrs by MTT assay; assay type: functional, cell-based; conditions: MDA-MB-231, 68 h; procedure, shortened: as §1
[4] = system: BT-20; experiment: Cytotoxicity in human BT20 cells assessed as reduction in cell viability incubated for 68 hrs by MTT assay; assay type: functional, cell-based; conditions: BT-20, 68 h; procedure, shortened: as §1
[5] = system: A2780; experiment: Cytotoxicity in human A2780 cells assessed as reduction in cell viability incubated for 68 hrs by MTT assay; assay type: functional, cell-based; conditions: A2780, 68 h; procedure, shortened: as §1
[6] = system: 2008; experiment: Cytotoxicity in human OV2008 cells assessed as reduction in cell viability incubated for 68 hrs by MTT assay; assay type: functional, cell-based; conditions: Homo sapiens, 2008, 68 h; procedure, shortened: as §1
[7] = system: ZR-75-1; experiment: Cytotoxicity in human ZR-75-1 cells assessed as reduction in cell viability incubated for 68 hrs by MTT assay; assay type: functional, cell-based; conditions: ZR-75-1, 68 h; procedure, shortened: as §1
[8] = system: CHO; experiment: Cytotoxicity in CHO cells assessed as reduction in cell viability incubated for 68 hrs by MTT assay; assay type: cell-based; conditions: Cricetulus griseus; procedure, shortened: as §1
[9] = system: DU-145; experiment: Cytotoxicity in human DU145 cells assessed as reduction in cell viability incubated for 68 hrs by MTT assay; assay type: functional, cell-based; conditions: DU-145, 68 h; procedure, shortened: as §1
[10] = system: PANC-1; experiment: Cytotoxicity in human PANC1 cells assessed as reduction in cell viability incubated for 68 hrs by MTT assay; assay type: functional, cell-based; conditions: PANC-1, 68 h; procedure, shortened: as §1
[11] = Cytotoxicity in human CRL1459 cells assessed as reduction in cell viability incubated for 68 hrs by MTT assay; assay type: cell-based; procedure, shortened: as §1
[12] = system: MCF7; experiment: Potency index, ratio of IC50 for silybin to IC50 for test compound for cytotoxicity in human MCF7 cells assessed as reduction in cell viability incubated for 68 hrs by MTT assay; assay type: functional

SMILES: O=C(/C=C/c1cccc(OCc2ccccc2)c1)c1ccc(Cl)cc1Cl
- IC50 [1]: 9.4 µM
- IC50 [2]: 24.9 µM
- IC50 [3]: 6.8 µM
- IC50 [4]: 19.2 µM
- IC50 [5]: 21.4 µM
- IC50 [6]: 5.2 µM
- IC50 [7]: 9.4 µM
- IC50 [8]: 27.5 µM
- IC50 [9]: 27.3 µM
- IC50 [10]: 27.2 µM
- IC50 [11]: 7.8 µM

SMILES: COc1ccc(C(=O)/C=C/c2cccc(OCc3ccccc3)c2)cc1
- IC50 [1]: 6 µM
- IC50 [2]: 79.8 µM
- IC50 [3]: 12.4 µM
- IC50 [4]: 38.3 µM
- IC50 [5]: 38.1 µM
- IC50 [6]: 17.2 µM
- IC50 [7]: 19.9 µM
- IC50 [8]: 22.9 µM
- IC50 [9]: 51.3 µM
- IC50 [10]: 44.3 µM
- IC50 [11]: 25.4 µM

SMILES: COc1cc(C2Oc3cc(/C=C/C(=O)c4ccccc4O)ccc3OC2CO)ccc1O (stereo not given)
- IC50 [1]: 12.1 µM

SMILES: O=C(/C=C/c1cccc(OCc2ccccc2)c1)c1ccc(Cl)c(Cl)c1Cl
- IC50 [1]: 2.4 µM
- IC50 [2]: 2.4 µM
- IC50 [3]: 2.4 µM
- IC50 [4]: 3.9 µM
- IC50 [5]: 1.5 µM
- IC50 [6]: 1.5 µM
- IC50 [7]: 6.2 µM
- IC50 [8]: 8.6 µM
- IC50 [9]: 6.4 µM
- IC50 [10]: 2.4 µM
- IC50 [11]: 2.5 µM

SMILES: Cc1ccc(C(=O)/C=C/c2cccc(OCc3ccccc3)c2)cc1
- IC50 [1]: 21.7 µM
- IC50 [2]: 8.2 µM
- IC50 [3]: 15.6 µM
- IC50 [4]: 61 µM
- IC50 [5]: 20.5 µM
- IC50 [6]: 12.9 µM
- IC50 [7]: 25.8 µM
- IC50 [8]: 26.4 µM
- IC50 [9]: 25.6 µM
- IC50 [10]: 41.6 µM
- IC50 [11]: 19.8 µM

SMILES: O=C(/C=C/c1ccccc1)c1ccccc1 [CHALCONE]
- IC50 [1]: 12.6 µM
- IC50 [2]: 10.7 µM
- IC50 [3]: 6.7 µM
- IC50 [4]: 21.1 µM
- IC50 [5]: 67.5 µM
- IC50 [6]: 33.4 µM
- IC50 [7]: 13.7 µM
- IC50 [8]: 23 µM
- IC50 [9]: 50.1 µM
- IC50 [10]: 26 µM
- IC50 [11]: 6.4 µM

SMILES: O=C(/C=C/c1cccc(OCc2ccccc2)c1)c1ccc(Cl)cc1
- IC50 [1]: 24.8 µM
- IC50 [2]: 22.8 µM
- IC50 [3]: 21.5 µM
- IC50 [4]: 63.2 µM
- IC50 [5]: 56.4 µM
- IC50 [6]: 20 µM
- IC50 [7]: 20 µM
- IC50 [8]: 43.6 µM
- IC50 [9]: 43.4 µM
- IC50 [10]: 21.3 µM
- IC50 [11]: 12.8 µM

SMILES: O=C(/C=C/c1cccc(OCc2ccccc2)c1)c1ccccc1Br
- Ratio IC50 [12]: 142
- IC50 [1]: 1.6 µM
- IC50 [2]: 2.2 µM
- IC50 [3]: 1.8 µM
- IC50 [4]: 1.8 µM
- IC50 [5]: 2.5 µM
- IC50 [6]: 1.2 µM
- IC50 [7]: 2.9 µM
- IC50 [8]: 9.1 µM
- IC50 [9]: 3 µM
- IC50 [10]: 61.2 µM
- IC50 [11]: 2.4 µM

SMILES: O=C(/C=C/c1cccc(OCc2ccccc2)c1)c1ccc(Br)cc1
- IC50 [1]: 6.5 µM
- IC50 [2]: 5.4 µM
- IC50 [3]: 6.4 µM
- IC50 [4]: 7.4 µM
- IC50 [5]: 1.8 µM
- IC50 [6]: 1 µM
- IC50 [7]: 6.5 µM
- IC50 [8]: 9 µM
- IC50 [9]: 5.7 µM
- IC50 [10]: 2.1 µM
- IC50 [11]: 5.3 µM

SMILES: O=C(/C=C/c1cccc(OCc2ccccc2)c1)c1ccccc1
- IC50 [1]: 9.8 µM
- IC50 [2]: 14.1 µM
- IC50 [3]: 20 µM
- IC50 [4]: 25.5 µM
- IC50 [5]: 6.7 µM
- IC50 [6]: 4.9 µM
- IC50 [7]: 8.5 µM
- IC50 [8]: 22 µM
- IC50 [9]: 42.4 µM
- IC50 [10]: 23.5 µM
- IC50 [11]: 7.8 µM

SMILES: O=C(/C=C/c1cccc(OCc2ccccc2)c1)c1ccc([N+](=O)[O-])cc1
- IC50 [1]: 17.5 µM
- IC50 [2]: 59.3 µM
- IC50 [3]: 23.3 µM
- IC50 [4]: 80.9 µM
- IC50 [5]: 56.4 µM
- IC50 [6]: 49 µM
- IC50 [7]: 37.7 µM
- IC50 [8]: 82.4 µM
- IC50 [9]: 52.5 µM
- IC50 [10]: 25.4 µM
- IC50 [11]: 26 µM

SMILES: O=C(/C=C/c1cccc(OCc2ccccc2)c1)c1cccc(Br)c1
- IC50 [1]: 7.9 µM
- IC50 [2]: 7.1 µM
- IC50 [3]: 6.9 µM
- IC50 [4]: 7.1 µM
- IC50 [5]: 6.3 µM
- IC50 [6]: 5.7 µM
- IC50 [7]: 8.3 µM
- IC50 [8]: 9.2 µM
- IC50 [9]: 9.1 µM
- IC50 [10]: 6.4 µM
- IC50 [11]: 7.2 µM

SMILES: COc1cc([C@H]2Oc3cc([C@H]4Oc5cc(O)cc(O)c5C(=O)[C@@H]4O)ccc3O[C@@H]2CO)ccc1O [SILYBIN A]
- IC50 [1]: 223 µM

SMILES: COc1cc([C@H]2Oc3cc([C@H]4Oc5ccccc5C(=O)[C@@H]4O)ccc3O[C@@H]2CO)ccc1O
- IC50 [1]: 13.8 µM
